Laboratory results published in ChEMBL document CHEMBL4130602, “Rearranged Phloroglucinol-Monoterpenoid Adducts from Callistemon rigidus” (J Nat Prod, 2018).

System: RAW264.7
Assay: Antiinflammatory activity in mouse RAW264.7 cells assessed as inhibition of LPS-induced nitric oxide production pretreated for 1 hr followed by LPS stimulation measured after 24 hrs by griess assay
Format: functional, cell-based
Outline: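 Compound added 1 h before lipopolysaccharide, then 24 h incubation. Culture supernatant mixed with Griess reagent, 10 min at room temperature; absorbance read at 550 nm, nitrite quantified from NaNO2 standard curve. Run in triplicate.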

| SMILES | IC50 |
| --- | --- |
| COc1cc(O)c(C(=O)CC(C)C)c2c1[C@H]1C[C@H](C(C)C)C=C[C@@]1(C)O2 | > 50 µM |
| CC[C@H](C)C(=O)c1c(O)cc(OC)c2c1O[C@@]1(C)[C@@H]2C[C@H](C(C)C)[C@H]1C=O | 15.3 µM |
| COc1cc(O)c(C(=O)C(C)C)c2c1[C@H]1C[C@H](C(C)C)[C@@H](C=O)[C@@]1(C)O2 | 17.7 µM |
| COc1cc(O)c(C(=O)CC(C)C)c2c1[C@@H]1C[C@H](C(C)C)C=C[C@]1(C)O2 | > 50 µM |
| CC[C@H](C)C(=O)c1c(O)cc(OC)c2c1O[C@@]1(C)[C@@H]2C[C@H](C(C)C)[C@H]2O[C@H]21 | > 50 µM |
| COc1cc(O)c(C(=O)C(C)C)c2c1[C@@H]1[C@@H](C(C)C)CC=C(C)[C@@H]1O2 | > 50 µM |
| CC[C@H](C)C(=O)c1c(O)cc(OC)c2c1O[C@]1(C)C=C[C@@H](C(C)C)C[C@H]21 | > 50 µM |
| COc1cc(O)c(C(=O)C(C)C)c2c1[C@H]1C[C@H](C(C)C)C=C[C@@]1(C)O2 | > 50 µM |
| COc1cc(O)c(C(=O)C(C)C)c2c1[C@H]1C[C@H](C(C)C)[C@H]3O[C@H]3[C@@]1(C)O2 | > 50 µM |
| COc1ccc2c(c1)c(CC(=O)O)c(C)n2C(=O)c1ccc(Cl)cc1 [INDOMETHACIN] | 21.1 µM |
